# Measurements of several laboratories.
# Compare with care: the assays were run in different laboratories.
# SLC6A3: Sodium-dependent dopamine transporter (SLC6A3, Homo sapiens, UniProt Q01959)
# GHSR: Growth hormone secretagogue receptor type 1 (GHSR, Homo sapiens, UniProt Q92847)
# DRD3: D(3) dopamine receptor (DRD3, Homo sapiens, UniProt P35462)
# GLP1R: Glucagon-like peptide 1 receptor (GLP1R, Homo sapiens, UniProt P43220)
# CA12: Carbonic anhydrase 12 (CA12, Homo sapiens, UniProt O43570)
# ACE: Angiotensin-converting enzyme (ACE, Homo sapiens, UniProt P12821)
SMILES,target,observed,action,method,pH,quantity,value
CCC(CNc1nc(-c2cn3ccnc3cc2C)nc2ccccc12)c1ccccc1 (stereo not drawn),SLC6A3,transporter uptake,inhibitor,radiometric,,IC50,9.86 µM
CC[C@H](C)[C@H](NC(=O)[C@H](C)NC(=O)[C@H](C)NC(=O)[C@H](CCC(=O)O)NC(=O)[C@H](CCCNC(=N)N)NC(=O)[C@H](C)NC(=O)[C@H](CC(C)C)NC(=O)[C@H](CC(C)C)NC(=O)[C@H](CCCNC(=N)N)NC(=O)[C@H](CCCNC(=N)N)NC(=O)[C@H](CCC(=O)O)NC(=O)[C@H](Cc1c[nH]cn1)NC(=O)[C@H](CCC(=O)O)NC(=O)[C@@H]1CCCN1C(=O)[C@H](CO)NC(=O)[C@H](CC(C)C)NC(=O)[C@H](Cc1ccccc1)NC(=O)[C@H](Cc1c[nH]c2ccccc12)NC(=O)[C@H](CO)NC(=O)CN)C(=O)N1CCC[C@H]1C(=O)N1CCC[C@H]1C(=O)N1CCC[C@H]1C(=O)N1CCC[C@H]1C(=O)N[C@H](C(=O)N1CCC[C@H]1C(=O)N1CCC[C@H]1C(=O)N[C@@H](CC(C)C)C(=O)O)C(C)C,GHSR,calcium signal,agonist,fluorescence,,EC50,0.27 µM
Cc1[nH]c(C)c(S(=O)(=O)Nc2ccc(S(=O)(=O)F)c(F)c2)c1C(=O)N1CCC(F)(F)C1,DRD3,β-arrestin recruitment,antagonist,,,IC50,6.5 µM
CC[C@H](C)[C@H](NC(=O)[C@H](Cc1ccccc1)NC(=O)[C@H](CC(=O)O)NC(=O)[C@H](CCCNC(=N)N)NC(=O)[C@@H](NC(=O)[C@H](C)NC(=O)[C@H](CCCCN)NC(=O)[C@H](CCCNC(=N)N)NC(=O)[C@H](CCC(=O)O)NC(=O)[C@H](CC(C)C)NC(=O)[C@H](CC(C)C)NC(=O)[C@H](CCC(=O)O)NC(=O)[C@H](CC(=O)O)NC(=O)[C@H](Cc1c[nH]c2ccccc12)NC(=O)[C@H](CC(C)C)NC(=O)[C@H](CO)NC(=O)[C@@H](NC(=O)[C@H](Cc1ccccc1)NC(=O)[C@H](CCC(=O)O)NC(=O)[C@H](CC(C)C)NC(=O)[C@H](CCC(=O)O)NC(=O)CNC(=O)[C@@H]1CCCN1)[C@@H](C)O)C(C)C)C(=O)N[C@@H](C)C(=O)N[C@@H](Cc1c[nH]cn1)C(=O)N[C@@H](CC(C)C)C(=O)N[C@@H](CCCCN)C(=O)N[C@@H](CCC(N)=O)C(=O)O,GLP1R,calcium signal,antagonist,fluorescence,,IC50,1.61 µM
COC(=O)[C@H]1[C@@H](c2ccc(Cl)c(Cl)c2)C[C@@H]2CC[C@H]1N2CCCOCc1ccc2cc3ccccc3cc2c1,SLC6A3,ligand displacement,,radioligand,pH 7.4,Ki,0.051 µM
N#C[Se]CCCCOc1ccc2c(-c3ccccc3)cc(=O)oc2c1,CA12,enzyme activity,inhibitor,stopped-flow,,Ki,0.296 µM
NC(=O)CC[C@H](N)C(=O)NCC(=O)NCC(=O)N[C@@H](CC(=O)O)C(=O)N[C@@H](Cc1ccccc1)C(=O)O,ACE,enzyme activity,inhibitor,,,IC50,~1090 µM
CC(C)C[C@H](NC(=O)[C@H](Cc1ccc(O)cc1)NC(=O)[C@@H](N)C(C)C)C(=O)N[C@@H](CCC(=O)O)C(=O)N[C@@H](CCC(N)=O)C(=O)O,ACE,enzyme activity,inhibitor,absorbance,,IC50,27.9 µM
O=C(Nc1ccc2c(c1)C=CCP(=O)(O)O2)c1ccc(F)cc1,CA12,enzyme activity,inhibitor,stopped-flow,,Ki,0.004 µM
Cc1[nH]c(C)c(S(=O)(=O)Nc2ccc(S(F)(F)(F)(F)F)cc2)c1C(=O)N(C)C,DRD3,β-arrestin recruitment,antagonist,,,IC50,1.7 µM
O=C(Nc1ccc(C(F)(F)F)cc1)Nc1ccc2c(c1)C=CCP(=O)(O)O2,CA12,enzyme activity,inhibitor,stopped-flow,,Ki,> 10 µM
CCOC(=O)c1ccc(OC(=O)CCCCCN=C(N)N)cc1,"Kallikrein-2 (Homo sapiens, UniProt P20151)",enzyme activity,inhibitor,,,IC50,0.426 µM
CC[C@H](C)[C@H](NC(=O)[C@H](C)NC(=O)[C@H](C)NC(=O)[C@H](CCC(=O)O)NC(=O)[C@H](CCCNC(=N)N)NC(=O)[C@H](C)NC(=O)[C@H](CC(C)C)NC(=O)[C@H](CC(C)C)NC(=O)[C@H](CCCNC(=N)N)NC(=O)[C@H](CCCNC(=N)N)NC(=O)[C@H](C)NC(=O)[C@H](Cc1c[nH]cn1)NC(=O)[C@H](CCC(=O)O)NC(=O)[C@@H]1CCCN1C(=O)[C@H](CO)NC(=O)[C@H](CC(C)C)NC(=O)[C@H](Cc1ccccc1)NC(=O)[C@H](Cc1c[nH]c2ccccc12)NC(=O)[C@H](CO)NC(=O)CN)C(=O)N1CCC[C@H]1C(=O)N1CCC[C@H]1C(=O)N1CCC[C@H]1C(=O)N1CCC[C@H]1C(=O)N[C@H](C(=O)N[C@H](C(=O)N1CCC[C@H]1C(=O)N[C@@H](CC(C)C)C(=O)O)C(C)C)C(C)C,GHSR,calcium signal,agonist,fluorescence,,EC50,0.15 µM
O=C(Nc1ccc2c(c1)C=CCP(=O)(O)O2)c1ccc(Br)cc1,CA12,enzyme activity,inhibitor,stopped-flow,,Ki,0.0844 µM
CC[C@H](C)[C@H](NC(=O)[C@H](C)NC(=O)[C@H](CCCNC(=N)N)NC(=O)[C@H](CCC(=O)O)NC(=O)[C@H](CCCNC(=N)N)NC(=O)[C@H](CCC(=O)O)NC(=O)[C@H](CC(C)C)NC(=O)[C@H](CC(C)C)NC(=O)[C@H](CCCNC(=N)N)NC(=O)[C@H](CCCNC(=N)N)NC(=O)[C@H](CCC(N)=O)NC(=O)[C@H](Cc1c[nH]cn1)NC(=O)[C@H](CCC(=O)O)NC(=O)[C@@H]1CCCN1C(=O)[C@H](CO)NC(=O)[C@H](CC(C)C)NC(=O)[C@H](Cc1ccccc1)NC(=O)[C@H](Cc1c[nH]c2ccccc12)NC(=O)[C@H](CO)NC(=O)CN)C(=O)N1CCC[C@H]1C(=O)N1CCC[C@H]1C(=O)N1CCC[C@H]1C(=O)N1CCC[C@H]1C(=O)N[C@H](C(=O)N[C@H](C(=O)N1CCC[C@H]1C(=O)N[C@@H](CC(C)C)C(=O)O)C(C)C)C(C)C,GHSR,calcium signal,agonist,fluorescence,,EC50,0.16 µM
O=C(Nc1ccc(Br)cc1)Nc1ccc2c(c1)C=CCP(=O)(O)O2,CA12,enzyme activity,inhibitor,stopped-flow,,Ki,> 10 µM
CC[C@H](C)[C@H](NC(=O)[C@H](Cc1ccccc1)NC(=O)[C@H](CCC(N)=O)NC(=O)[C@H](CCCNC(=N)N)NC(=O)[C@@H](NC(=O)[C@H](C)NC(=O)[C@H](CCCCN)NC(=O)[C@H](CCCNC(=N)N)NC(=O)[C@H](CCC(=O)O)NC(=O)[C@H](CC(C)C)NC(=O)[C@H](CC(C)C)NC(=O)[C@H](CCC(=O)O)NC(=O)[C@H](CO)NC(=O)[C@H](Cc1c[nH]c2ccccc12)NC(=O)[C@H](CC(C)C)NC(=O)[C@H](CO)NC(=O)[C@@H](NC(=O)[C@H](Cc1ccccc1)NC(=O)[C@H](CCC(=O)O)NC(=O)[C@H](CC(C)C)NC(=O)[C@H](CCC(=O)O)NC(=O)CNC(=O)[C@@H]1CCCN1)[C@@H](C)O)C(C)C)C(=O)N[C@@H](CCC(=O)O)C(=O)N[C@@H](CC(=O)O)C(=O)N[C@@H](CC(C)C)C(=O)N[C@@H](CCCCN)C(=O)N[C@@H](CCCCN)C(=O)O,GLP1R,calcium signal,antagonist,fluorescence,,IC50,0.874 µM
O=C(Nc1ccc2c(c1)C=CCP(=O)(O)O2)c1ccccc1I,CA12,enzyme activity,inhibitor,stopped-flow,,Ki,0.0069 µM
CC(C)[C@H](NC(=O)[C@@H](N)CCC(=O)O)C(=O)N[C@@H](CC(N)=O)C(=O)N[C@@H](Cc1ccc(O)cc1)C(=O)N[C@@H](CC(=O)O)C(=O)O,ACE,enzyme activity,inhibitor,,,IC50,~1550 µM
O=C(Nc1cccc(Cl)c1)Nc1ccc2c(c1)C=CCP(=O)(O)O2,CA12,enzyme activity,inhibitor,stopped-flow,,Ki,> 10 µM
Cc1[nH]c(C)c(S(=O)(=O)Nc2ccc(S(F)(F)(F)(F)F)c(Cl)c2)c1C(=O)N1CCC(F)(F)C1,DRD3,β-arrestin recruitment,antagonist,,,IC50,1.1 µM
